Calls of active or inactive are those of the source. The calls are words filed in the database; no cut-off is given here.
Legend:
[1] = Cytotoxicity against HEK293 cells by WST-1 assay; assay type: cell-based; settings: human
How it was run: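 HEK293 cells, poly-Lys-coated wells (1 × 10^4 cells/well), grown 16–20 h, then exposed to compounds in DMEM/5% FBS (0.1% DMSO final) for 20–22 h. WST-1 added, 2 h, A405 read. Viability = treated/vehicle absorbance after background (no-cell wells) subtraction; CC50 derived from dose curves.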

HEK293 = assay: Upregulation of HA-tagged rhodopsin P23H expression in HEK293 cell surface by ELISA; assay type: functional, cell-based; settings: Homo sapiens
How it was run: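 HEK293 in poly-lysine-coated wells transfected with HA-tagged human P23H rhodopsin; 2–3 h later compounds in DMEM/5% FBS (0.1% DMSO final) for 20 h. Non-permeabilized cells fixed, blocked, HRP-anti-HA 1.5 h rt, chemiluminescent readout. Background-subtracted signal expressed relative to untreated cells (=1.0); ≥2 independent experiments (n >4).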

[2] = tested on: Rhodopsin (Homo sapiens), P08100 [P23H]; assay: Induction of subcellular localization of HA-tagged human rhodopsin P23H mutant on HEK293 cell surface by immunofluorescence microscopy; assay type: cell-based

Row | Structure (SMILES) | CC50 [1] | Activity (HEK293) | Activity [2]
1 | CC1(C)CCC(C)(C)c2cc(C(=O)NCc3ccc(C=O)cc3)ccc21 | 49 µM | – | –
2 | CC1=C(/C=C/C(C)=C/C=C\C(C)=C\C=O)C(C)(C)CCC1 [RHODOPSIN] | 23 µM | Dose-dependent effect | Active
3 | O=C(O)c1ccc(COC(=O)c2cc(C(F)(F)F)cc(C(F)(F)F)c2)cc1 | > 100 µM | – | –
4 | CC(C)(C)c1ccc(C(=O)OCc2ccc(C=O)cc2)cc1 | 63 µM | – | –
5 | CC(C)(C)c1cc(C(=O)OCc2ccc(C=O)cc2)cc(C(C)(C)C)c1 | 34 µM | – | –
6 | NC(=O)c1ccc(COC(=O)c2cc(C(F)(F)F)cc(C(F)(F)F)c2)cc1 | > 100 µM | – | –
7 | O=Cc1ccc(COC(=O)c2cc(C(F)(F)F)cc(C(F)(F)F)c2)cc1 | > 100 µM | – | –
8 | CC1(C)CCC(C)(C)c2cc(C(=O)OCc3ccc(C=O)cc3)ccc21 | 48 µM | – | –
9 | CC(C)(C)c1cccc(C(=O)OCc2ccc(C=O)cc2)c1 | 73 µM | – | –
10 | CC1=C(/C=C/C(C)=C\C=C\C(C)=C\C=O)C(C)(C)CCC1 [ISO RHODOPSIN] | 28 µM | Dose-dependent effect | Active
11 | O=Cc1ccc(COC(=O)c2ccc3c(c2)CCCC3)cc1 | > 100 µM | – | –
12 | O=C(OCc1ccc(B(O)O)cc1)c1cc(C(F)(F)F)cc(C(F)(F)F)c1 | 49 µM | – | –
